Active and inactive are the calls of the source. The rule behind the calls is not given here.
Key:
[1] = target: RAC-alpha serine/threonine-protein kinase (Homo sapiens) (UniProt P31749); assay: Inhibition of AKT in human A-431 cells assessed as reduction in PRAS40 phosphorylation at T246 residue at 5 umol/L measured after 5 hrs by Western blot analysis; type: cell-based; conditions: dose 5.0 µmol/L
Summary of the method: (§1)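 Cells were lysed in Tris-HCl pH 7.5, 150 mM NaCl, 1% Triton X-100 with protease and phosphatase inhibitors. Lysates were run on SDS-PAGE, transferred to nitrocellulose and probed with phospho-specific antibodies.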

NCI-H1993 [2] = assay: Induction of apoptosis in human NCI-H1993 cells assessed as fold induction of capsase-3/7 activity measured after 24 to 48 hrs in presence of gemcitabine by caspase-glo 3/7 assay; type: functional; conditions: time 24-48 hrs
NCI-H358 = assay: Synergistic antiproliferative activity against human NCI-H358 cells assessed as combination index at ED90 measured after 72 hrs in presence of erlotinib by celltiter-glo assay; type: functional
NCI-H23 = assay: Synergistic antiproliferative activity against human NCI-H23 cells assessed as combination index at ED50 measured after 72 hrs in presence of erlotinib by celltiter-glo assay; type: functional
NCI-H460 [3] = assay: Synergistic antiproliferative activity against human NCI-H460 cells assessed as combination index at ED75 measured after 72 hrs in presence of camptothecin by celltiter-glo assay; type: functional
SK-BR-3 = assay: Synergistic antiproliferative activity against human SK-BR-3 cells assessed as combination index at ED75 measured after 96 hrs in presence of lapatinib by celltiter-glo assay; type: functional
SK-OV-3 = assay: Antiproliferative activity against human SK-OV-3 cells assessed as reduction in cell proliferation measured after 72 hrs by celltiter-glo assay; type: functional, cell-based; conditions: SK-OV-3, 72 h
Summary of the method: (§2)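 Cells in RPMI 1640 with 10% heat-inactivated FBS at 37°C and 5% CO₂ were seeded at 2 to 3 × 10³ per well. […] Growth was read as cellular ATP by CellTiter-Glo.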

HCC70 [4] = assay: Synergistic antiproliferative activity against human HCC70 cells assessed as combination index at ED75 measured after 72 hrs in presence of docetaxel by celltiter-glo assay; type: functional
Summary of the method: (§3)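 Cells grown in RPMI 1640 with 10% heat-inactivated FBS at 37°C, 5% CO₂. Seeded at 2 to 3 × 10³ per well; drugs added 24 h later. […] Viability read as cellular ATP by CellTiter-Glo. CI calculated by Chou–Talalay from median-effect plots at ED50, ED75 and ED90.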

[5] = Toxicity in human NCI-H292 cells xenografted CD-1 mouse assessed as death at 120 mg/kg, po administered 3 times per week for 2 weeks and measured during compound dosing; type: organism-based; conditions: in vivo, 336 h
Summary of the method: (§4)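 NCI-H292 cells in 50% Matrigel/PBS injected s.c. into flank of female CD1-nude mice; dosing began after 2 wk at mean tumour 0.2 cm³, n = 5/group. […] Body weight and signs monitored; treatment ended day 16.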

[6] = Toxicity in human NCI-H292 cells xenografted CD-1 mouse assessed as death at 120 mg/kg, po administered 3 times per week for 2 weeks starting 2 hrs post-erlotinib treatment and measured during compound dosing; type: organism-based; conditions: in vivo, 336 h; summary of the method: as §4
NCI-N87 = assay: Synergistic antiproliferative activity against human NCI-N87 cells assessed as combination index at ED75 treated 24 hrs prior to lapatinib and measured after 72 hrs by celltiter-glo assay; type: functional; conditions: time 96 hrs
MDA-MB-468 = assay: Synergistic antiproliferative activity against human MDA-MB-468 cells assessed as combination index at ED90 measured after 72 hrs in presence of docetaxel by celltiter-glo assay; type: functional
NCI-H441 = assay: Induction of apoptosis in human NCI-H441 cells assessed as fold induction of capsase-3/7 activity measured after 24 to 48 hrs in presence of carboplatin by caspase-glo 3/7 assay; type: functional; conditions: time 24-48 hrs
BT-474 = assay: Synergistic antiproliferative activity against human BT-474 cells assessed as combination index at ED50 preincubated for 24 hrs followed by compound washout and subsequent docetaxel addition and measured after 72 hrs by celltiter-glo assay; type: functional
Summary of the method: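 Sequential schedule. Cells were seeded at 2 to 3 × 10³ per well in RPMI 1640 with 10% FBS and dosed 24 h after plating. They were exposed to the Akt inhibitor for 24 h, washed free of it, then given docetaxel for a further 72 h. Fixed concentration ratios spanned each agent's IC₅₀. ATP was read by CellTiter-Glo, and Chou–Talalay CI was calculated at ED50, ED75 and ED90.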

NCI-H661 = assay: Induction of apoptosis in human NCI-H661 cells assessed as fold induction of capsase-3/7 activity measured after 24 to 48 hrs in presence of carboplatin by caspase-glo 3/7 assay; type: functional; conditions: time 24-48 hrs
[7] = Toxicity in human PC-3 cells xenografted CD1 nude mouse assessed as body weight loss at 120 mg/kg, po administered 3 times per week for 2 weeks starting 24 hrs post docetaxel treatment and measured on day 15; type: organism-based; conditions: in vivo, 360 h, time 15 day
Summary of the method: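 Male CD1-nude mice with s.c. PC-3 tumours (50% Matrigel/50% PBS, left flank), randomized at mean 0.2 cm³, n=5/group, treated from 25 d post-implant. Body weight monitored versus vehicle-only controls.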

NCI-H460 [8] = assay: Synergistic antiproliferative activity against human NCI-H460 cells assessed as combination index at ED90 measured after 72 hrs in presence of gemcitabine by celltiter-glo assay; type: functional
HCC70 [9] = assay: Synergistic antiproliferative activity against human HCC70 cells assessed as combination index at ED50 treated 24 hrs prior to lapatinib and measured after 72 hrs by celltiter-glo assay; type: functional; conditions: time 96 hrs
MCF7 = assay: Synergistic antiproliferative activity against human MCF7 cells assessed as combination index at ED50 measured after 72 hrs in presence of docetaxel by celltiter-glo assay; type: functional; summary of the method: as §3
Calu-6 = assay: Synergistic antiproliferative activity against human Calu-6 cells assessed as combination index at ED75 measured after 72 hrs in presence of erlotinib by celltiter-glo assay; type: functional; summary of the method: as §3
[10] = target: RAC-alpha serine/threonine-protein kinase (Homo sapiens) (UniProt P31749); assay: Inhibition of AKT in human A-431 cells assessed as reduction in PRAS40 phosphorylation at T246 residue at 5 umol/L measured after 5 hrs in presence of erlotinib by Western blot analysis; type: cell-based; conditions: dose 5.0 µmol/L; summary of the method: as §1
NCI-H1993 [11] = assay: Synergistic antiproliferative activity against human NCI-H1993 cells assessed as combination index at ED25 to ED90 measured after 72 hrs in presence of gemcitabine by celltiter-glo assay; type: functional
MDA-MB-231 = assay: Synergistic antiproliferative activity against human MDA-MB-231 cells assessed as combination index at ED75 measured after 72 hrs in presence of docetaxel by celltiter-glo assay; type: functional; summary of the method: as §3
HCC827 = assay: Antiproliferative activity against human HCC827 cells assessed as reduction in cell proliferation measured after 72 hrs by celltiter-glo assay; type: functional, cell-based; conditions: HCC827, 72 h; summary of the method: as §2
A2780 = assay: Synergistic antiproliferative activity against human A2780 cells assessed as combination index at ED75 measured after 72 hrs in presence of camptothecin by celltiter-glo assay; type: functional
Summary of the method: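 Cells were seeded at 2–3 × 10³ per well in RPMI 1640 with 10% FBS. At 24 h, MK-2206 and the partner drug were added simultaneously at constant concentration ratios spanning each agent's IC₅₀, for 72 h. Growth was read as cellular ATP by CellTiter-Glo. CI was taken from median-effect plots of each agent alone and in combination (Chou–Talalay), at ED₅₀, ED₇₅ and ED₉₀.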

Chain of RAC-alpha serine/threonine-protein kinase (Homo sapiens) (P31749 whole entry): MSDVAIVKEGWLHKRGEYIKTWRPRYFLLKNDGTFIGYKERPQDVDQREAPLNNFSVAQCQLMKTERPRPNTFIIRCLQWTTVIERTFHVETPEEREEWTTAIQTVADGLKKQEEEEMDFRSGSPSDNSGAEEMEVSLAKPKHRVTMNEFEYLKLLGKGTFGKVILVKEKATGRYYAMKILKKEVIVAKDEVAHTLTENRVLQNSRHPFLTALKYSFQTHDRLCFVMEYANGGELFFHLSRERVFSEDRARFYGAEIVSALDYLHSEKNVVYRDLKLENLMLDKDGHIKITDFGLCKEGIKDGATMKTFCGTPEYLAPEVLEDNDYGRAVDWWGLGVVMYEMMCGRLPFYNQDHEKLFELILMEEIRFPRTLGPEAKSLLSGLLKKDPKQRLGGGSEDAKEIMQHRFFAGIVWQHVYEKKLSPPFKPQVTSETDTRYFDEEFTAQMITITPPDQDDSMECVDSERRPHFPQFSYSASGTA

SMILES: Cl.NC1(c2ccc(-c3nc4ccn5c(=O)[nH]nc5c4cc3-c3ccccc3)cc2)CCC1
- inhibition [1]: Active
- fold change (FC) (NCI-H1993 [2]): 1.2
- CI90 (NCI-H358): 0.08
- CI50 (NCI-H23): 0.32
- CI75 (NCI-H460 [3]): 0.39
- CI75 (SK-BR-3): 0.18
- IC50 (SK-OV-3): 5.1 µM
- CI75 (HCC70 [4]): 0.7
- Activity [5]: Non-Toxic
- Activity [6]: Non-Toxic
- CI75 (NCI-N87): 0.18
- CI90 (MDA-MB-468): 0.9
- fold change (FC) (NCI-H441): 2.3
- CI50 (BT-474): 1.6
- fold change (FC) (NCI-H661): 2
- Activity [7]: Non-Toxic
- CI90 (NCI-H460 [8]): 0.56
- CI50 (HCC70 [9]): 0.18
- CI50 (MCF7): 0.7
- CI75 (Calu-6): 0.25
- inhibition [10]: Active
- CI (NCI-H1993 [11]): 0.14
- CI75 (MDA-MB-231): 0.7
- IC50 (HCC827): 4.3 µM
- CI75 (A2780): 0.4

Reference: ChEMBL document CHEMBL5705892, “MK-2206, an allosteric Akt inhibitor, enhances antitumor efficacy by standard chemotherapeutic agents or molecular targeted drugs in vitro and in vivo” (Mol Cancer Ther, 2010)
